Results taken from ChEMBL document CHEMBL4028894, “Identification of a New Pyrazolo[1,5-a]quinazoline Ligand Highly Affine to γ-Aminobutyric Type A (GABAA) Receptor Subtype with Anxiolytic-Like and Antihyperalgesic Activity” (J Med Chem, 2017).

How the values were obtained:
Bos taurus = species: Bos taurus; assay: Displacement of [3H]Ro15-1788 from GABAA receptor in bovine cerebral cortex membranes at 10 uM after 90 mins by liquid scintillation counting method relative to control; type: cell membranes; settings: Membrane
Method in brief: (§1)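 Bovine cerebral cortex membranes in 50 mM tris-citrate pH 7.4, with displacement of specific [3H]flumazenil binding. Single-point screen at 10 μM gives % inhibition. Where inhibition exceeds 80%, at least six concentrations tested and Ki derived by iterative curve fitting and the Cheng-Prusoff equation. Five experiments, each in triplicate; mean ± SEM.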

[1] = Displacement of [3H]Ro15-1788 from GABAA receptor in bovine cerebral cortex membranes after 90 mins by liquid scintillation counting method; type: cell membranes, Bos taurus, Membrane; method in brief: as §1
Mus musculus [2] = assay: Anxiolytic-like activity in Swiss albino mouse assessed as persistent time in light box at 100 mg/kg, ip administered 40 mins prior to testing by light dark box test (131.9 +/- 6.5 secs); type: functional
Mus musculus [3] = assay: (§2) Reversal of scopolamine-induced amnesic effect in Swiss albino mouse assessed as retention session latency time at 10 mg/kg, po administered 30 mins followed by establishment of training session and immediate addition of scopolamine post session by passive-avoidance test (reference value: 46.3 +/- 7.5 secs); type: functional
Method in brief: (§3)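 Male Swiss albino mice, 8 per group, step-through passive avoidance. Compound given p.o. in 1% carboxymethylcellulose 30 min before training. Scopolamine 1.5 mg/kg in saline given i.p. immediately after training. Punishment on entering the dark compartment is a fall into 10 °C water. Latencies measured at training and at retention 24 h later (max 120 s).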

Rattus norvegicus [4] = assay: Antihyperalgesic activity in Sprague-Dawley rat peripheral mononeuropathy model assessed as ipsilateral paw pressure at 30 mg/kg, po after 45 mins by analgesimeter (36.9 +/- 3.8 g); type: functional
Rattus norvegicus [5] = assay: Antihyperalgesic activity in Sprague-Dawley rat peripheral mononeuropathy model assessed as ipsilateral paw pressure at 10 mg/kg, po after 30 mins by analgesimeter (41.7 +/- 3.6 g); type: functional
Rattus norvegicus [6] = assay: Antihyperalgesic activity in Sprague-Dawley rat peripheral mononeuropathy model assessed as ipsilateral paw pressure at 10 mg/kg, po after 45 mins by analgesimeter (36.9 +/- 3.8 g); type: functional
Mus musculus [7] = assay: as §2, with “30” for “10”; type: functional; method in brief: as §3
Mus musculus [8] = assay: Anxiolytic-like activity in Swiss albino mouse assessed as persistent time in light box at 30 mg/kg, po administered 30 mins prior to testing in presence of GABAA receptor antagonist flumazenil by light dark box test (131.9 +/- 6.5 secs); type: functional
Mus musculus [9] = assay: Antihyperalgesic activity in streptozotocin-induced Swiss albino mouse hyperalgesia model assessed as licking latency time at 30 mg/kg, po after 60 mins by hot plate test (reference value: 9.6 +/- 0.9 secs); type: functional
NSC = assay: Cytotoxicity against human H9-derived neural stem cells assessed as effect on cell viability at 1 to 1000 nM after 72 hrs by MTS assay; type: cell-based; settings: 1 µM
Method in brief: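 Neural stem cells derived from H9 were grown on polyornithine/laminin and differentiated for 7 days in serum-free Neurobasal with 2% B-27, 2 mM L-glutamine and 5 μM retinoic acid. Cells then exposed 72 h to 1 nM-1 μM compound. MTS absorbance read at 490, background subtracted, expressed as % of untreated cells. Three independent experiments, each in triplicate.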

Mus musculus [10] = assay: Amnesic effect in Swiss albino mouse assessed as training session latency time at 30 mg/kg, po administered 30 mins prior to testing by passive-avoidance test (reference value: 14.1 +/- 3.4 secs); type: ADME, organism-based; settings: in vivo
Mus musculus [11] = assay: Anxiolytic-like activity in Swiss albino mouse assessed as persistent time in light box at 1 mg/kg, po administered 30 mins prior to testing by light dark box test (131.9 +/- 6.5 secs); type: functional
Mus musculus [12] = assay: Anticonvulsant activity in Swiss albino mouse assessed as protection against subcutaneous pentylenetetrazole-induced seizures at 10 mg/kg, po administered 30 mins followed by pentylenetetrazole challenge measured over 30 mins relative to control; type: functional
Method in brief: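 Male Swiss albino mice (23-30 g), 6 per group. Test drug suspended in 1% carboxymethylcellulose, given orally 30 min before PTZ 90 mg/kg s.c. (saline). Clonic generalized convulsions recorded over 30 min. Result expressed as % protection versus vehicle-treated animals (0% protection).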

Mus musculus [13] = assay: Effect on motor coordination in Swiss albino mouse at 30 mg/kg, po measured over 30 secs at 15 to 60 mins post drug administration by rota rod test; type: ADME, organism-based; settings: in vivo
Method in brief: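 Male Swiss albino mice, 8 per group. Oral dose in 1% carboxymethylcellulose. Rota rod turning at 16 r.p.m. Falls from the rod counted over 30 s, measured before dosing and every 15 min up to 60 min after.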

Mus musculus [14] = assay: Effect on licking latency time in Swiss albino mouse at 30 mg/kg, po after 60 mins by hot plate test (reference value: 17.9 +/- 1.1 secs); type: ADME, organism-based; settings: in vivo, 1 h
Mus musculus [15] = assay: Antihyperalgesic activity in streptozotocin-induced Swiss albino mouse hyperalgesia model assessed as licking latency time at 30 mg/kg, po after 45 mins by hot plate test (reference value: 10.9 +/- 0.8 secs); type: functional
Mus musculus [16] = assay: Effect on licking latency time in Swiss albino mouse at 30 mg/kg, po after 15 mins by hot plate test (reference value: 18.3 +/- 1.1 secs); type: ADME, organism-based; settings: in vivo, 0.25 h
Mus musculus [17] = assay: Antihyperalgesic activity in streptozotocin-induced Swiss albino mouse hyperalgesia model assessed as licking latency time at 30 mg/kg, po after 30 mins by hot plate test (reference value: 10.2 +/- 0.8 secs); type: functional
Mus musculus [18] = assay: Antihyperalgesic activity in streptozotocin-induced Swiss albino mouse hyperalgesia model assessed as licking latency time at 30 mg/kg, po after 15 mins by hot plate test (reference value: 9.4 +/- 1.1 secs); type: functional
Rattus norvegicus [19] = assay: Antihyperalgesic activity in Sprague-Dawley rat peripheral mononeuropathy model assessed as ipsilateral paw pressure at 30 mg/kg, po after 15 mins by analgesimeter (33.7 +/- 3.2 g); type: functional
Mus musculus [20] = assay: Effect on licking latency time in Swiss albino mouse at 30 mg/kg, po after 45 mins by hot plate test (reference value: 18 +/- 0.9 secs); type: ADME, organism-based; settings: in vivo, 0.75 h
Mus musculus [21] = assay: Anxiolytic-like activity in Swiss albino mouse assessed as persistent time in light box at 10 mg/kg, po administered 30 mins prior to testing by light dark box test (131.9 +/- 6.5 secs); type: functional
Mus musculus [22] = assay: Effect on explorative activity in Swiss albino mouse at 30 mg/kg, po measured over 5 mins by […] test; type: ADME, organism-based; settings: in vivo
Method in brief: (§4)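 Male Swiss albino mice, 8 per group, hole-board: a 40 cm square with 16 holes. Compound given 30 min before the test. Each mouse explores freely for 5 min. Photobeam counts across quadrants give locomotor activity; photocells in the holes give the number of hole inspections.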

Mus musculus [23] = assay: as §2, with “training” for “retention”, “15.9” for “46.3”, “3” for “7.5”; type: functional; method in brief: as §3
Mus musculus [24] = assay: Effect on licking latency time in Swiss albino mouse at 30 mg/kg, po after 30 mins by hot plate test (reference value: 18.8 +/- 1.2 secs); type: ADME, organism-based; settings: in vivo, 0.5 h
Mus musculus [25] = assay: Anticonvulsant activity in Swiss albino mouse assessed as protection against subcutaneous pentylenetetrazole-induced seizures at 100 mg/kg, po administered 30 mins followed by pentylenetetrazole challenge measured over 30 mins relative to control; type: functional
Method in brief: (§5)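 Male Swiss albino mice, 6 per group. Compound given p.o. in 1% carboxymethylcellulose. Pentylenetetrazole 90 mg/kg in saline given s.c. 30 min later. Occurrence of clonic generalized convulsions noted over 30 min. Result expressed as % protection, with the vehicle group taken as 0%.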

Mus musculus [26] = assay: Effect on spontaneous motility in Swiss albino mouse at 30 mg/kg, po measured over 5 mins by […] test; type: ADME, organism-based; settings: in vivo; method in brief: as §4
Mus musculus [27] = assay: Anxiolytic-like activity in Swiss albino mouse assessed as persistent time in light box at 30 mg/kg, po administered 30 mins prior to testing by light dark box test (131.9 +/- 6.5 secs); type: functional
Rattus norvegicus [28] = assay: Antihyperalgesic activity in Sprague-Dawley rat peripheral mononeuropathy model assessed as ipsilateral paw pressure at 10 mg/kg, po after 15 mins by analgesimeter (33.7 +/- 3.2 g); type: functional
Rattus norvegicus [29] = assay: Antihyperalgesic activity in Sprague-Dawley rat peripheral mononeuropathy model assessed as ipsilateral paw pressure at 30 mg/kg, po after 30 mins by analgesimeter (41.7 +/- 3.6 g); type: functional
Mus musculus [30] = assay: Amnesic effect in Swiss albino mouse assessed as retention session latency time at 30 mg/kg, po administered 30 mins prior to testing by passive-avoidance test (reference value: 98.4 +/- 8.8 secs); type: ADME, organism-based; settings: in vivo
Mus musculus [31] = assay: Anticonvulsant activity in Swiss albino mouse assessed as protection against subcutaneous pentylenetetrazole-induced seizures at 30 mg/kg, po administered 30 mins followed by pentylenetetrazole challenge measured over 30 mins relative to control; type: functional; method in brief: as §5
Rattus norvegicus [32] = assay: Effect on pain threshold in contralateral paw in Sprague-Dawley rat peripheral mononeuropathy model at 30 mg/kg, po; type: ADME, organism-based; settings: in vivo
Mus musculus [33] = assay: as §2, with “training” for “retention”, “30” for “10”, “15.9” for “46.3”, “3” for “7.5”; type: functional; method in brief: as §3

COCCOc1ccc2cnc3c(C#N)cnn3c2c1
inhibition (Bos taurus): 53%

COc1ccccc1COC(=O)c1cnn2c1ncc1ccccc12
inhibition (Bos taurus): > 80% | Ki [1]: 3.16 nM

CCOC(=O)c1ncn2c1CN(C)C(=O)c1cc(F)ccc1-2 [FLUMAZENIL]
Time (Mus musculus [2]): 127.5 s

COc1ccc2cnc3c(C(=O)OCc4ccccc4OC)cnn3c2c1
Time (Mus musculus [3]): 53.1 s | Activity (Rattus norvegicus [4]): 35.9 g | Activity (Rattus norvegicus [5]): 41.7 g | Activity (Rattus norvegicus [6]): 36.9 g | Time (Mus musculus [7]): 60.4 s | Time (Mus musculus [8]): 136.4 s | Time (Mus musculus [9]): 11.2 s | Activity (NSC): Non-Toxic | Time (Mus musculus [10]): 16.5 s | Time (Mus musculus [11]): 133.1 s | Activity (Mus musculus [12]): 0% | Activity (Mus musculus [13]): Non-Toxic | Time (Mus musculus [14]): 17.5 s | Time (Mus musculus [15]): 13.1 s | Time (Mus musculus [16]): 17.3 s | Time (Mus musculus [17]): 15.5 s | Time (Mus musculus [18]): 16.6 s | Activity (Rattus norvegicus [19]): 52.4 g | Time (Mus musculus [20]): 18.4 s | inhibition (Bos taurus): > 80% | Time (Mus musculus [21]): 169.6 s | Ki [1]: 0.27 nM | Activity (Mus musculus [22]): Non-Toxic | Time (Mus musculus [23]): 17.5 s | Time (Mus musculus [24]): 17.2 s | Activity (Mus musculus [25]): 10% | Activity (Mus musculus [26]): Non-Toxic | Time (Mus musculus [27]): 165.7 s | Activity (Rattus norvegicus [28]): 39.8 g | Activity (Rattus norvegicus [29]): 41.7 g | Time (Mus musculus [30]): 105.6 s | Activity (Mus musculus [31]): 10% | Activity (Rattus norvegicus [32]): Non-Toxic | Time (Mus musculus [33]): 17.52 s

COc1ccc2cnc3c(C#N)cnn3c2c1
inhibition (Bos taurus): > 80% | Ki [1]: 378 nM

COc1ccc2cnc3c(C(=O)OCc4cccs4)cnn3c2c1
inhibition (Bos taurus): > 80% | Ki [1]: 16.7 nM

O=C(OCc1ccccc1)c1cnn2c1ncc1ccccc12
inhibition (Bos taurus): > 80% | Ki [1]: 25.9 nM

COc1ccc2c(c1)-n1ncc(C(=O)OCc3ccccc3)c1NC2
inhibition (Bos taurus): > 80% | Ki [1]: 34 nM

CCOC(=O)c1cnn2c1[nH]c(=O)c1ccc(OC)cc12
inhibition (Bos taurus): 2%

COc1ccc2c(c1)-n1ncc(C(=O)OCc3ccccc3OC)c1NC2
inhibition (Bos taurus): > 80% | Ki [1]: 16 nM

COc1ccc2cnc3c(C(=O)OC(C)C)cnn3c2c1
inhibition (Bos taurus): > 80% | Ki [1]: 97.4 nM

COc1ccc2cnc3c(C(=O)OCc4ccco4)cnn3c2c1
inhibition (Bos taurus): > 80% | Ki [1]: 15.2 nM

O=C(OCc1cccs1)c1cnn2c1ncc1ccccc12
inhibition (Bos taurus): > 80% | Ki [1]: 13.2 nM

CCOC(=O)c1cnn2c1ncc1ccccc12
inhibition (Bos taurus): > 80% | Ki [1]: 529 to 835 nM

CN1C(=O)CN=C(c2ccccc2)c2cc(Cl)ccc21 [DIAZEPAM]
Activity (Mus musculus [12]): 100% | Time (Mus musculus [21]): 165.6 s | Ki [1]: 12.3 nM

COc1ccc2cnc3c(C(=O)OCc4ccccc4)cnn3c2c1
inhibition (Bos taurus): > 80% | Ki [1]: 19 nM

N#Cc1cnn2c1ncc1ccccc12
inhibition (Bos taurus): 27%

CCOC(=O)c1cnn2c1ncc1ccc(OC)cc12
inhibition (Bos taurus): > 80% | Ki [1]: 102 nM

CCOC(=O)c1cnn2c1NCc1ccc(OC)cc1-2
inhibition (Bos taurus): > 80% | Ki [1]: 376 nM
